Measurements reported in ChEMBL document CHEMBL4219033, “Anticancer activity profiling of parthenolide analogs generated via P450-mediated chemoenzymatic synthesis” (2018).

Columns and labels:
Assay type in all cases: functional
[1] = tested on: A549; test: Cytotoxicity against human A549 cells assessed as cell viability at 10 uM after 24 hrs by MTT assay relative to control; conditions: A549, 24 h, read-out: Activity
Method in brief: (§1)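 Adherent lines in DMEM plus 10% FBS and penicillin-streptomycin, 37 °C, 5% CO2, lifted with Accutase. Seeded at 500–10,000 cells/well and rested 15 h. Compounds from 10 mM DMSO stocks dosed at 10 µM final, 1% DMSO final, n = 5, for 24 h. Medium then swapped for 1 mg/ml MTT in phenol-red-free medium for 3 h at 37 °C. Formazan dissolved in DMSO, OD read at 550 nm. Viability normalised to 1% DMSO vehicle control.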

[2] = tested on: JeKo-1; test: Cytotoxicity against human JeKo1 cells assessed as cell viability at 2 uM after 24 hrs by MTT assay relative to control; conditions: JeKo-1, 24 h, read-out: Activity
Method in brief: (§2)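 Suspension lines grown in α-MEM plus 10% FBS and penicillin-streptomycin, 37 °C, 5% CO2. Seeded at 30,000 cells/well in phenol-red-free α-MEM and rested 15 h. Exposed to 10 µM, or 2 µM in the lower-dose repeat, at 1% DMSO final for 24 h. 5 mg/ml MTT added directly for 3 h at 37 °C. Plates spun, formazan dissolved in DMSO, OD read at 550 nm. Viability relative to vehicle.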

[3] = tested on: JeKo-1; test: Cytotoxicity against human JeKo1 cells assessed as cell viability at 10 uM after 24 hrs by MTT assay relative to control; conditions: JeKo-1, 24 h, read-out: Activity; method in brief: as §2
[4] = tested on: SJSA-1; test: Cytotoxicity against human SJSA1 cells assessed as cell viability at 10 uM after 24 hrs by MTT assay relative to control; conditions: SJSA-1, 24 h, read-out: Activity; method in brief: as §1
[5] = tested on: HCT-116; test: Cytotoxicity against human HCT116 cells assessed as cell viability at 10 uM after 24 hrs by MTT assay relative to control; conditions: HCT-116, 24 h, read-out: Activity; method in brief: as §1
[6] = tested on: PC-3; test: Cytotoxicity against human PC3 cells assessed as cell viability at 10 uM after 24 hrs by MTT assay relative to control; conditions: PC-3, 24 h, read-out: Activity; method in brief: as §1
[7] = tested on: Jurkat; test: Cytotoxicity against human Jurkat cells assessed as cell viability at 10 uM after 24 hrs by MTT assay relative to control; conditions: read-out: Activity; method in brief: as §2
[8] = tested on: MDA-MB-231; test: Cytotoxicity against human MDA-MB-231 cells assessed as cell viability at 10 uM after 24 hrs by MTT assay relative to control; conditions: MDA-MB-231, 24 h, read-out: Activity; method in brief: as §1
[9] = tested on: SK-MEL-2; test: Cytotoxicity against human SK-MEL-2 cells assessed as cell viability at 10 uM after 24 hrs by MTT assay relative to control; conditions: SK-MEL-2, 24 h, read-out: Activity; method in brief: as §1
[10] = tested on: SK-N-MC; test: Cytotoxicity against human SK-N-MC cells assessed as cell viability at 10 uM after 24 hrs by MTT assay relative to control; conditions: read-out: Activity; method in brief: as §1
[11] = tested on: Jurkat; test: Cytotoxicity against human Jurkat cells assessed as cell viability at 2 uM after 24 hrs by MTT assay relative to control; conditions: read-out: Activity; method in brief: as §2
[12] = tested on: HeLa; test: Cytotoxicity against human HeLa cells assessed as cell viability at 10 uM after 24 hrs by MTT assay relative to control; conditions: read-out: Activity; method in brief: as §1
[13] = tested on: HCT-116; test: Cytotoxicity against human HCT116 cells assessed as cell viability after 24 hrs by MTT assay; conditions: HCT-116, 24 h, read-out: LC50 (the source's name)
Method in brief: (§3)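 Adherent cells grown in DMEM with 10% FBS and penicillin-streptomycin, dissociated with Accutase, seeded at 500–10,000 cells/well and held 15 h before treatment. Compounds diluted from 10 mM DMSO stocks, final 1% DMSO, for 24 h at 37 °C, 5% CO2. Medium replaced with 1 mg/ml MTT for 3 h, formazan dissolved in DMSO, OD 550 nm. LC50 from dose-response curves normalized to 1% DMSO vehicle.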

[14] = tested on: MDA-MB-231; test: Cytotoxicity against human MDA-MB-231 cells assessed as cell viability after 24 hrs by MTT assay; conditions: MDA-MB-231, 24 h, read-out: LC50 (the source's name); method in brief: as §3
[15] = tested on: JeKo-1; test: Cytotoxicity against human JeKo1 cells assessed as cell viability after 24 hrs by MTT assay; conditions: JeKo-1, 24 h, read-out: LC50 (the source's name)
Method in brief: (§4)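 Suspension cells grown in α-MEM with 10% FBS and penicillin-streptomycin, seeded at 30,000 cells/well in phenol red-free medium and held 15 h before treatment. Compounds diluted from 10 mM DMSO stocks, final 1% DMSO, for 24 h. MTT (5 mg/ml stock) added directly for 3 h at 37 °C, then centrifugation, DMSO solubilization, OD 550 nm. LC50 from dose-response curves normalized to vehicle.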

[16] = tested on: Jurkat; test: Cytotoxicity against human Jurkat cells assessed as cell viability after 24 hrs by MTT assay; conditions: read-out: LC50 (the source's name); method in brief: as §4
[17] = tested on: PC-3; test: Cytotoxicity against human PC3 cells assessed as cell viability after 24 hrs by MTT assay; conditions: PC-3, 24 h, read-out: LC50 (the source's name); method in brief: as §3
[18] = tested on: HeLa; test: Cytotoxicity against human HeLa cells assessed as cell viability after 24 hrs by MTT assay; conditions: read-out: LC50 (the source's name); method in brief: as §3
[19] = tested on: SJSA-1; test: Cytotoxicity against human SJSA1 cells assessed as cell viability after 24 hrs by MTT assay; conditions: SJSA-1, 24 h, read-out: LC50 (the source's name); method in brief: as §3
[20] = tested on: SK-N-MC; test: Cytotoxicity against human SK-N-MC cells assessed as cell viability after 24 hrs by MTT assay; conditions: read-out: LC50 (the source's name); method in brief: as §3
[21] = tested on: A549; test: Cytotoxicity against human A549 cells assessed as cell viability after 24 hrs by MTT assay; conditions: A549, 24 h, read-out: LC50 (the source's name); method in brief: as §3

Structure (SMILES)	viability at 10 µM [1] [%]	viability at 2 µM [2] [%]	viability at 10 µM [3] [%]	viability at 10 µM [4] [%]	viability at 10 µM [5] [%]	viability at 10 µM [6] [%]	viability at 10 µM [7] [%]	viability at 10 µM [8] [%]	viability at 10 µM [9] [%]	viability at 10 µM [10] [%]	viability at 2 µM [11] [%]	viability at 10 µM [12] [%]	CC50 [13] [µM]	CC50 [17] [µM]	CC50 [18] [µM]	other results
C=C1C(=O)O[C@@H]2[C@H]3O[C@]3(C)CC/C=C(/COC(=O)Nc3ccccc3)CC[C@@H]12	60.3	100	16.6	100	45.9	85.3	0	97.1	80.5	102	89.2	74.2				
C=C1C(=O)O[C@@H]2[C@H]3O[C@]3(C)CC/C=C(/C)[C@@H](OC(=O)c3cc(-c4ccc(Cl)cc4)on3)C[C@@H]12	98.4	96.9	-2.7	92.7	14.2	71.7	0	84.7	85.8	70.7	95.7	63.5	8.3			
C=C1C(=O)O[C@@H]2[C@H]3O[C@]3(C)CC/C=C(/COC(=O)c3coc(-c4ccc(Br)cc4)c3)CC[C@@H]12	74.8	100	7.4	47.7	11.8	65.9	0	91	78.8	66.1	89	57.6	11.8			
C=C1C(=O)O[C@@H]2[C@H]3O[C@]3(C)CC/C=C(/C)[C@@H](OC(=O)Nc3cccc4ccccc34)C[C@@H]12	95.8	97.6	75.7	100	100	83.4	84	100	98.7	96.8	93.3	88.8				
C=C1C(=O)O[C@@H]2[C@H]3O[C@]3(C)CC/C=C(/C)[C@@H](OC(=O)Nc3ccccc3)C[C@@H]12	84.5	92.2	2.6	96.6	55.3	88.4	2.9	100	69.4	91.9	89.8	69				
C=C1C(=O)O[C@@H]2[C@H]3O[C@]3(C)CC/C=C(/C)[C@@H](OC(=O)Nc3cc(C(F)(F)F)cc(C(F)(F)F)c3)C[C@@H]12	54.3	76.4	-1	68.2	10.8	38.7	0	16.7	57	18.5	68.9	20.2	7.9			CC50 [14]: 7.2 µM; CC50 [15]: 3.5 µM; CC50 [16]: 2.8 µM
C=C1C(=O)O[C@@H]2[C@H]3O[C@]3(C)CC/C=C(/COC(=O)Nc3ccc([N+](=O)[O-])cc3)CC[C@@H]12	60	80	-0.1	44.5	1.6	17.7	0	41.3	40.4	23.3	79	5.4	7.8	5.7	1.7	
C=C1C(=O)O[C@@H]2[C@H]3O[C@]3(C)CC/C=C(/COC(=O)c3ccc(C(F)(F)F)cc3C(F)(F)F)CC[C@@H]12	45.1	80.9	-2.2	17.8	15.1	4	0	20.7	62	18.7	89	11.3	8.2	6.7	2.9	CC50 [19]: 7.7 µM; CC50 [20]: 5.6 µM
C=C1C(=O)O[C@@H]2[C@H]3O[C@]3(C)CC/C=C(/COC(=O)c3cc(C(F)(F)F)cc(C(F)(F)F)c3)CC[C@@H]12	29.6	64.3	4.8	23.1	15.5	3.7	5.7	8	28.6	3.2	70	3.9	5.7	4.7	1.5	CC50 [21]: 4.9 µM; CC50 [14]: 6.2 µM; CC50 [15]: 1.7 µM; CC50 [19]: 6.4 µM; CC50 [16]: 1.9 µM; CC50 [20]: 0.6 µM
C=C1C(=O)O[C@@H]2[C@H]3O[C@]3(C)CC/C=C(/COC(=O)Nc3ccc(F)cc3F)CC[C@@H]12	70.6	78.3	-2.1	100	33.2	89.8	0	88.5	84.5	95.6	86.2	89.7				CC50 [15]: 6.7 µM
C=C1C(=O)O[C@@H]2[C@H]3O[C@]3(C)CC/C=C(/C)[C@@H](OC(=O)c3ccc(C(F)(F)F)cc3C(F)(F)F)C[C@@H]12	33.7	105	5.7	26.5	20.8	6.4	0	19.2	61.4	11.5	83.2	10.7		5.3	2.1	CC50 [14]: 5.7 µM; CC50 [20]: 5.7 µM
C=C1C(=O)O[C@@H]2[C@H]3O[C@]3(C)CC/C=C(/C)[C@@H](OC(=O)Nc3ccc(F)cc3F)C[C@@H]12	68.9	80.4	-2.6	100	17.6	82.8	0	96.4	85.8	91.3	85.8	76.3	11.8			
